Experimental data from ChEMBL document CHEMBL1781874, “Cytotoxic triterpenoids from the stems of Microtropis japonica” (J Nat Prod, 2009).
≈ marks a conversion by molar mass, not a printed value. Calls of active or inactive are those of the source. The calls are words filed in the database; no cut-off is given here.

How the values were obtained:
HL-60 [1] = test: Cytotoxicity against human HL60 cells after 24 hrs by MTT assay; assay type: functional, cell-based; conditions: HL-60, 24 h
Procedure, shortened: (§1)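 MTT viability read-out on human cancer cell lines (Ca9-22 gingival, HL60 leukemia, HepG2 hepatoma), run to a previously published protocol.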

HepG2 = test: Cytotoxicity against human HepG2 cells after 24 hrs by MTT assay; assay type: functional, cell-based; conditions: HepG2, 24 h; procedure, shortened: as §1
HL-60 [2] = test: Induction of apoptosis in human HL60 cells assessed as increase in Bax expression by Western blotting analysis; assay type: functional, cell-based
Procedure, shortened: (§2)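 Cells lysed for 30 min in RIPA buffer (PBS, 1% NP-40, 0.5% deoxycholate, 0.1% SDS, 1 mM orthovanadate, 100 μg/mL PMSF, 30 μg/mL aprotinin), then spun at 20000g for 30 min. Supernatant protein quantified by Bio-Rad assay. Equal protein run on 7.5, 10 or 12% SDS-PAGE, transferred to PVDF, blocked 1 h in 5% nonfat milk in TBST.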

[3] = target: Histone deacetylase 5 (Homo sapiens) (UniProt Q9UQL6); test: Inhibition of HDAC5 in human HL60 cells at 5 to 20 ug/ml after 24 hrs by Western blotting analysis; assay type: cell-based; conditions: HL-60; procedure, shortened: as §2
[4] = target: T1, Protein deacetylase HDAC6 (Homo sapiens) (UniProt Q9UBN7); test: Inhibition of HDAC6 in human HL60 cells at 5 to 20 ug/ml after 24 hrs by Western blotting analysis; assay type: cell-based; conditions: HL-60; procedure, shortened: as §2
T1 sequence (whole entry): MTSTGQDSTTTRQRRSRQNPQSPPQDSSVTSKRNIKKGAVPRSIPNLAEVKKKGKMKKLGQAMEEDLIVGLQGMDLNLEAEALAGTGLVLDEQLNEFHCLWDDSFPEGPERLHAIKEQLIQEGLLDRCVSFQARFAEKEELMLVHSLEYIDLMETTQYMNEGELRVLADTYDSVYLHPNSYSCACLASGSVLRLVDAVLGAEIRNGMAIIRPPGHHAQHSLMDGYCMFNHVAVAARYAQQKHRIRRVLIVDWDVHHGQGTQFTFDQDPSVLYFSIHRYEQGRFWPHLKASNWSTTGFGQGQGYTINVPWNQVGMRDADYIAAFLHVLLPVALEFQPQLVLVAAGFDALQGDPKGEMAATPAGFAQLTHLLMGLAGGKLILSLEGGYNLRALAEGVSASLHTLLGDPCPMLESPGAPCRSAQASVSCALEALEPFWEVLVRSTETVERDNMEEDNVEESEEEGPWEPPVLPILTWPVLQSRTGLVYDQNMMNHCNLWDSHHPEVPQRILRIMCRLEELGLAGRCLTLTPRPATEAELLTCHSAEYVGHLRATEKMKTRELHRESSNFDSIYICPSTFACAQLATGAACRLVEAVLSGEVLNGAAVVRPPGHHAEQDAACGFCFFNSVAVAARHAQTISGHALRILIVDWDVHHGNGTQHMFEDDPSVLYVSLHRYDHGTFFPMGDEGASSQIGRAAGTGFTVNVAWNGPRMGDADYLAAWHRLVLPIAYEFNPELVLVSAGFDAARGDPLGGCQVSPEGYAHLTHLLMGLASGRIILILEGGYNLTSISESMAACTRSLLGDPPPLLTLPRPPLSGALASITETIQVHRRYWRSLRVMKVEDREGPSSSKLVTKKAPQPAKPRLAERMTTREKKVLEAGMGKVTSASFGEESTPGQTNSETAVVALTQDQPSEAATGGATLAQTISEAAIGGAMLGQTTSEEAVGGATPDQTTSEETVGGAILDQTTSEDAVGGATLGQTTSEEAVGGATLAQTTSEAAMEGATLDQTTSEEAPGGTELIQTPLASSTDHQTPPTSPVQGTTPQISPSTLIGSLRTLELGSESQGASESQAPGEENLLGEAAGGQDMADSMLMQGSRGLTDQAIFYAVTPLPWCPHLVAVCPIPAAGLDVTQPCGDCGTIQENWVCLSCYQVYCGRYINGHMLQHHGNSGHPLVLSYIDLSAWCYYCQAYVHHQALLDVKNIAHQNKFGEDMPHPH

[5] = target: Histone deacetylase 1 (Homo sapiens) (UniProt Q13547); test: Inhibition of HDAC1 in human HL60 cells at 5 to 20 ug/ml after 24 hrs by Western blotting analysis; assay type: cell-based; conditions: HL-60; procedure, shortened: as §2
[6] = target: Histone deacetylase 3 (Homo sapiens) (UniProt O15379); test: Inhibition of HDAC3 in human HL60 cells at 5 to 20 ug/ml after 24 hrs by Western blotting analysis; assay type: cell-based; conditions: HL-60; procedure, shortened: as §2
[7] = target: Histone deacetylase 4 (Homo sapiens) (UniProt P56524); test: Inhibition of HDAC4 in human HL60 cells at 5 to 20 ug/ml after 24 hrs by Western blotting analysis; assay type: cell-based; conditions: HL-60; procedure, shortened: as §2
[8] = target: Histone deacetylase (Homo sapiens) (UniProt Q13547+O15379+Q9UBN7+Q92769+Q9UQL6+Q8WUI4+Q9BY41+Q96DB2+P56524+Q9UKV0+Q969S8); conditions: HL-60, at 20 µg/mL
Ca9-22 = test: Cytotoxicity against human Ca9-22 cells after 24 hrs by MTT assay; assay type: functional, cell-based; conditions: Ca9-22, 24 h; procedure, shortened: as §1
HL-60 [9] = test: Effect on Bcl2 expression in human HL60 cells by Western blotting analysis; assay type: functional, cell-based; procedure, shortened: as §2
HL-60 [10] = test: Induction of apoptosis in human HL60 cells assessed as PARP cleavage by Western blotting analysis; assay type: functional, cell-based; procedure, shortened: as §2

Sequence of Histone deacetylase 1 (Homo sapiens) (Q13547 whole entry): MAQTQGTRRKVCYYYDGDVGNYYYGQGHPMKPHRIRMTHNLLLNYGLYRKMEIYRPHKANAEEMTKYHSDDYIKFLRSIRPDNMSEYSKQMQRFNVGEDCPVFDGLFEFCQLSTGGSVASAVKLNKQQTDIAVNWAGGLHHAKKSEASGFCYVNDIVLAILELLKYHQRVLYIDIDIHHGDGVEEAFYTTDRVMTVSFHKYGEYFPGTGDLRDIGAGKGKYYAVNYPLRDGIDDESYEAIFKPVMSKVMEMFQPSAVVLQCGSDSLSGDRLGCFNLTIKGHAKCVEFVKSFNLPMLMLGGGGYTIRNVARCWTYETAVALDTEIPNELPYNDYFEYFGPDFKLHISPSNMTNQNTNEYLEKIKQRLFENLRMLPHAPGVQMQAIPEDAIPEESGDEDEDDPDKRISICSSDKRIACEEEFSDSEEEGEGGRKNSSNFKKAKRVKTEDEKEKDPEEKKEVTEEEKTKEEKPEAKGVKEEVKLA
Sequence of Histone deacetylase 3 (Homo sapiens) (O15379 whole entry): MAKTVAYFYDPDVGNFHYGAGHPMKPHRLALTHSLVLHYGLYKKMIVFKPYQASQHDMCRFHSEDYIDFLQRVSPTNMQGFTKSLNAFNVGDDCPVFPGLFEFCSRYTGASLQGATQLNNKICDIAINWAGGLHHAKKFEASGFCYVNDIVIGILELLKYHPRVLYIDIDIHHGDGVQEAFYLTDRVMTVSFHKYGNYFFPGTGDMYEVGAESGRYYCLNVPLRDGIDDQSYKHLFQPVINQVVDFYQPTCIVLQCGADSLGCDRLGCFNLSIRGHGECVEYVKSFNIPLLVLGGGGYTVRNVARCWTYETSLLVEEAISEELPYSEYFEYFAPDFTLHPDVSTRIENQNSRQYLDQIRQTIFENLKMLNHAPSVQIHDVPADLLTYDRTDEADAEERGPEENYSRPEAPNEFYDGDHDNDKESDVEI
Sequence of Histone deacetylase 4 (Homo sapiens) (P56524 whole entry): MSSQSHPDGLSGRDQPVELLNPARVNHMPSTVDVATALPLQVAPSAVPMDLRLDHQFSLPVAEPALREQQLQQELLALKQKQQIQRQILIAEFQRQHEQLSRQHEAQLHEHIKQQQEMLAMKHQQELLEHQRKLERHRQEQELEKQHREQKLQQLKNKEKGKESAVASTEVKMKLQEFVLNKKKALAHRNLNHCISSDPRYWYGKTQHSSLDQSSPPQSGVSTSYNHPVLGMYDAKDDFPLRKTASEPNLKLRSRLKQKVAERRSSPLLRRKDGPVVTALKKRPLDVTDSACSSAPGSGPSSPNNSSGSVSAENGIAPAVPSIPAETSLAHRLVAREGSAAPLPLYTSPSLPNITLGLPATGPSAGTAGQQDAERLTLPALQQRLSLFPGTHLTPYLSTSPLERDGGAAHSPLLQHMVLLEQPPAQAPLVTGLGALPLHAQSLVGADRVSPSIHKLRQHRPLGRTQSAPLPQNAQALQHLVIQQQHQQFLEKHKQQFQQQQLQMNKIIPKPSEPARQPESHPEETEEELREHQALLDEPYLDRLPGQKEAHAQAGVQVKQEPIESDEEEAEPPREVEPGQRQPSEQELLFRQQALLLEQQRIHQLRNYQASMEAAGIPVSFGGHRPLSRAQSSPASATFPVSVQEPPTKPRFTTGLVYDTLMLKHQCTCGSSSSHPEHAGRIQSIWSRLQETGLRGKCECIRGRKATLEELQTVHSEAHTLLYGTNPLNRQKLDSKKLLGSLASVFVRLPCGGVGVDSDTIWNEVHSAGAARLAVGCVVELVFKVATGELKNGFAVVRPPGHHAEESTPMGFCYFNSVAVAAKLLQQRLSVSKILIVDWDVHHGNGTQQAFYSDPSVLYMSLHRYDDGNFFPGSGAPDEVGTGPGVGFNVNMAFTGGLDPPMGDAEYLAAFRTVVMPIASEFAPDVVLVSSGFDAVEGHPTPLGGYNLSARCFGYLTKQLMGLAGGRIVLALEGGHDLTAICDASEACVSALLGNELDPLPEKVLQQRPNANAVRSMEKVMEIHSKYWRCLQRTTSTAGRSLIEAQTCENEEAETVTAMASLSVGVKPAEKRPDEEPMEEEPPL
Sequence of Histone deacetylase 5 (Homo sapiens) (Q9UQL6 whole entry): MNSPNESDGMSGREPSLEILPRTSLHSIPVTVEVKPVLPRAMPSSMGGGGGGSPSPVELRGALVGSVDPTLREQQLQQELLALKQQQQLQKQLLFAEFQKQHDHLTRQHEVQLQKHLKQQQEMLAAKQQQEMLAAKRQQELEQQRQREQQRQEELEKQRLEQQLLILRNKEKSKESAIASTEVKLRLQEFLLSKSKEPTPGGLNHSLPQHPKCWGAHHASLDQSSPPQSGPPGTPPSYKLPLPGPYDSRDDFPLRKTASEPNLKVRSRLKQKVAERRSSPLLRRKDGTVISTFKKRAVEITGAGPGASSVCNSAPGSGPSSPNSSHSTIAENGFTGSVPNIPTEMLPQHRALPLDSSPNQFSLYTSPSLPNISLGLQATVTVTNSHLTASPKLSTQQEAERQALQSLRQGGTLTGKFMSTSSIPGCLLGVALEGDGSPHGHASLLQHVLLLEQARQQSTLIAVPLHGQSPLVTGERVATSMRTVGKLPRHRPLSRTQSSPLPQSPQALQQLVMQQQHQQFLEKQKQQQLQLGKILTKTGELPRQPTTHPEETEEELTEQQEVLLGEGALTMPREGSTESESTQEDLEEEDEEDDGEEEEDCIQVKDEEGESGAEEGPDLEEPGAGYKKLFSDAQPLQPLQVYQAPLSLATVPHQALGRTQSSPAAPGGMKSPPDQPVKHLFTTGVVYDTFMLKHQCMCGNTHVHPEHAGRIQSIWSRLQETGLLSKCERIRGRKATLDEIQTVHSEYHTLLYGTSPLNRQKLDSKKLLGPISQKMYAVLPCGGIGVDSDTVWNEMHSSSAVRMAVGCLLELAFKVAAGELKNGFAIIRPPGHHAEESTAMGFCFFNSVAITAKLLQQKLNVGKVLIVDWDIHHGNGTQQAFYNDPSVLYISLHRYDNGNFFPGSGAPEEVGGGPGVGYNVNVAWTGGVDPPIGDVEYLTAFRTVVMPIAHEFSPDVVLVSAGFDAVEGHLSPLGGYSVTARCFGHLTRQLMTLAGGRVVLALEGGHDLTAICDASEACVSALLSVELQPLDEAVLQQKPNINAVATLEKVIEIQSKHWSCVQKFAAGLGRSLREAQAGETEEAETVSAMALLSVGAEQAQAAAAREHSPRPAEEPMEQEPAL

Structure (SMILES): CO[C@@H]1C(O)=C2[C@@H]3[C@@H](C)[C@H](C)CC[C@]3(C)CC[C@@]2(C)[C@]2(C)CC[C@@H]3[C@](C)(CCC(=O)[C@@]3(C)CO)[C@@H]12
- IC50 (HL-60 [1]): 5.1 µg/mL (≈ 10.5 µM)
- IC50 (HepG2): 7.7 µg/mL (≈ 15.8 µM)

Structure (SMILES): C[C@H]1[C@H](C)CC[C@]2(C(=O)O)CC[C@]3(C)C(=CC[C@@H]4[C@@]5(C)CC[C@H](O)C(C)(C)[C@@H]5CC[C@]43C)[C@H]12 [URSOLIC ACID]
- IC50 (HL-60 [1]): 8.7 µg/mL (≈ 19 µM)
- Activity (HL-60 [2]): Active
- inhibition [3]: Active
- inhibition [4]: Active
- inhibition [5]: Active
- inhibition [6]: Active
- inhibition [7]: Active
- inhibition [8]: Active
- IC50 (Ca9-22): 5.9 µg/mL (≈ 12.9 µM)
- Activity (HL-60 [9]): inactive
- Activity (HL-60 [10]): Active
